ChEMBL document CHEMBL1157028, “Synthesis and anti-inflammatory activity of novel (substituted)benzylidene acetone oxime ether derivatives: molecular modeling study” (Eur J Med Chem, 2010)

Experiments:
Rattus norvegicus [1] = assay: Antiinflammatory activity in Wistar rat assessed as inhibition of carrageenan-induced paw edema at equimolar ip dose relative […] diclofenac sodium administered 1 hr before carrageenan challenge measured after 3 hrs relative to control; format: functional
Outline: (§1)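 Wistar rats (100–120 g), 5 per group, were dosed ip either at equimolar […] or at three graded doses to derive ED50. Vehicle-only rats served as controls. After 1 h, 0.05 mL 1% carrageenin in saline (made 24 h earlier) was injected subplantar into the right hind paw and saline into the left. At 3 h, rats were killed and both paws cut and weighed. Right-over-left % weight increase gave % oedema reduction versus control.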

Rattus norvegicus [2] = assay: Antiinflammatory activity in Wistar rat assessed as inhibition of carrageenan-induced paw edema at 30 mg/kg, ip administered 1 hr before carrageenan challenge measured after 3 hrs relative to control; format: functional; details: route intraperitoneal; outline: as §1
Mus musculus [3] = assay: Analgesic activity in Swiss albino mouse assessed as inhibition of acetic acid-induced writhing at 100 mg/kg, po administered 2 hrs before acetic acid challenge measured after 20 mins relative to control; format: functional
Outline: (§2)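 Swiss albino mice of either sex (20–25 g), in groups of 6, were housed at 22 ± 2 °C on a 12 h light/dark cycle. Drug was given orally and vehicle alone to negative controls. After 2 h, 0.2 mL 3% acetic acid was injected ip. Writhes were counted over 20 min, and % reduction in writhe number versus the control group was calculated.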

Rattus norvegicus [4] = assay: Antiinflammatory activity in ip dosed Wistar rat assessed as inhibition of carrageenan-induced paw edema administered 1 hr before carrageenan challenge measured after 3 hrs relative to control; format: functional; outline: as §1
[5] = Therapeutic index, ED50 for antiinflammatory activity to LD50 for acute toxicity in Wistar rat; details: read-out: TI
[6] = Acute toxicity in ip dosed Wistar rat assessed as mortality after 24 hrs; format: organism-based; details: in vivo
Mus musculus [7] = assay: Analgesic activity in Swiss albino mouse assessed as inhibition of acetic acid-induced writhing at 37 mg/kg, po administered 2 hrs before acetic acid challenge measured after 20 mins relative to control; format: functional; outline: as §2
Rattus norvegicus [8] = assay: Antiinflammatory activity in Wistar rat assessed as inhibition of carrageenan-induced paw edema at 37 mg/kg, ip administered 1 hr before carrageenan challenge measured after 3 hrs relative to control; format: functional; details: route intraperitoneal; outline: as §1
Rattus norvegicus [9] = assay: Antiinflammatory activity in Wistar rat assessed as inhibition of carrageenan-induced paw edema at 75 mg/kg, ip administered 1 hr before carrageenan challenge measured after 3 hrs relative to control; format: functional; details: route intraperitoneal; outline: as §1
Rattus norvegicus [10] = assay: Gastrointestinal toxicity in Wistar rat assessed as length of elongated ulcer at equimolar po dose relative […] diclofenac sodium qd for 5 days measured after 10 hrs last post dose; format: organism-based; details: in vivo
Outline: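 Rats, 5 per group, were given oral equimolar doses ([…]) daily for 5 days. They were killed by ether overdose 10 h after the last dose. Stomachs were rinsed with saline, opened along the greater curvature and examined under a ×10 hand lens. Ulcer number and summed ulcer length were recorded per animal, and the mean was taken as ulcer index.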

Mus musculus [11] = assay: Analgesic activity in Swiss albino mouse assessed as inhibition of acetic acid-induced writhing at 45 mg/kg, po administered 2 hrs before acetic acid challenge measured after 20 mins relative to control; format: functional; outline: as §2
Rattus norvegicus [12] = assay: Antiinflammatory activity in Wistar rat assessed as inhibition of carrageenan-induced paw edema at 45 mg/kg, ip administered 1 hr before carrageenan challenge measured after 3 hrs relative to control; format: functional; details: route intraperitoneal; outline: as §1
Rattus norvegicus [13] = assay: Antiinflammatory activity in Wistar rat assessed as inhibition of carrageenan-induced paw edema at 50 mg/kg, ip administered 1 hr before carrageenan challenge measured after 3 hrs relative to control; format: functional; details: route intraperitoneal; outline: as §1
Mus musculus [14] = assay: Analgesic activity in Swiss albino mouse assessed as inhibition of acetic acid-induced writhing at 50 mg/kg, po administered 2 hrs before acetic acid challenge measured after 20 mins relative to control; format: functional; outline: as §2
Rattus norvegicus [15] = assay: Antiinflammatory activity in Wistar rat assessed as inhibition of carrageenan-induced paw edema at […], ip administered 1 hr before carrageenan challenge measured after 3 hrs relative to control; format: functional; outline: as §1

For `CCOC(=O)C(C)O/N=C(C)/C=C/c1ccccc1` (centres undefined), the “inhibition (INH)” value (Rattus norvegicus [1]) was 33.2%.

In the case of `CC(/C=C/c1ccccc1)=N\OCC(=O)Nc1ccccc1`, the “inhibition (INH)” value (Rattus norvegicus [1]) is reported as 35.43%.

With `CC(/C=C/c1ccc(Cl)cc1)=N\OCC(=O)NC(C)C` the “inhibition (INH)” value (Rattus norvegicus [1]) was 28.49%.

For `CC(/C=C/c1ccc(Cl)cc1)=N\OCC(=O)O`, the “inhibition (INH)” value (Rattus norvegicus [1]) was 50.57%.

`CC(/C=C/c1ccccc1)=N\OC(C)C(N)=O` (centres undefined) gave an inhibition in vivo at 30 mg/kg (Rattus norvegicus [2]) of 37.7%, an inhibition in vivo at 100 mg/kg (Mus musculus [3]) of 82.5% and an ED50 (Rattus norvegicus [4]) of 34.3 mg/kg. The selectivity ratio [5] was 20.1, the LD50 at 24 h [6] was 745 mg/kg and the “inhibition (INH)” value (Rattus norvegicus [1]) was 63.23%. For the same molecule, the inhibition in vivo at 37 mg/kg (Mus musculus [7]) was 53.6%, the inhibition in vivo at 37 mg/kg (Rattus norvegicus [8]) was 63.2% and the inhibition in vivo at 75 mg/kg (Rattus norvegicus [9]) was 69.1%. It also gave an Activity (Rattus norvegicus [10]) of 0.3 mm.

For `COc1ccc(NC(=O)CO/N=C(C)/C=C/c2ccccc2)cc1`, the “inhibition (INH)” value (Rattus norvegicus [1]) was 49.64%.

With `COc1ccc(/C=C/C(C)=N/OCC(=O)NN)cc1` the “inhibition (INH)” value (Rattus norvegicus [1]) was 24.44%.

In the case of `COc1ccc(/C=C/C(C)=N/OCC(=O)O)cc1`, the “inhibition (INH)” value (Rattus norvegicus [1]) is reported as 7.35%.

`CC(/C=C/c1ccc(Cl)cc1)=N\OC(C)C(=O)O` (centres undefined) gave an inhibition in vivo at 30 mg/kg (Rattus norvegicus [2]) of 45.1%, an inhibition in vivo at 100 mg/kg (Mus musculus [3]) of 39.1% and an ED50 (Rattus norvegicus [4]) of 29.9 mg/kg. The inhibition in vivo at 45 mg/kg (Mus musculus [11]) was 20.3%, the selectivity ratio [5] was 24.9 and the LD50 at 24 h [6] was 745 mg/kg. For the same molecule, the “inhibition (INH)” value (Rattus norvegicus [1]) was 66.7%, the inhibition in vivo at 45 mg/kg (Rattus norvegicus [12]) was 66.7% and the inhibition in vivo at 75 mg/kg (Rattus norvegicus [9]) was 75.2%. For the same molecule, the Activity (Rattus norvegicus [10]) was 8.1 mm.

With `COc1ccc(/C=C/C(C)=N/OCC(=O)Nc2ccc(Cl)cc2)cc1` the “inhibition (INH)” value (Rattus norvegicus [1]) was 43.32%.

In the case of `CC(/C=C/c1ccccc1)=N\OCC(=O)NN`, the “inhibition (INH)” value (Rattus norvegicus [1]) is reported as 29.01%.

With `CCOC(=O)CO/N=C(C)/C=C/c1ccc(OC)cc1` the “inhibition (INH)” value (Rattus norvegicus [1]) was 22.14%.

With `CC(/C=C/c1ccccc1)=N\OCC(=O)O` the “inhibition (INH)” value (Rattus norvegicus [1]) was 45.62%.

With `CC(/C=C/c1ccc(Cl)cc1)=N\OCC(=O)Nc1ccccc1` the “inhibition (INH)” value (Rattus norvegicus [1]) was 29.45%.

With `CC(/C=C/c1ccc(Cl)cc1)=N\OC(C)C(=O)NN` (centres undefined) the “inhibition (INH)” value (Rattus norvegicus [1]) was 43.49%.

With `CC(/C=C/c1ccccc1)=N\OC(C)C(=O)NN` (centres undefined) the “inhibition (INH)” value (Rattus norvegicus [1]) was 56.27%.

With `CC(/C=C/c1ccc(Cl)cc1)=N\OC(C)C(=O)NC(C)C` (centres undefined) the “inhibition (INH)” value (Rattus norvegicus [1]) was 42.84%.

With `COc1ccc(/C=C/C(C)=N/OCC(N)=O)cc1` the “inhibition (INH)” value (Rattus norvegicus [1]) was 38.21%.

For `COc1ccc(/C=C/C(C)=N/OC(C)C(=O)O)cc1` (centres undefined), the “inhibition (INH)” value (Rattus norvegicus [1]) was 45.38%.

With `COc1ccc(/C=C/C(C)=N/OCC(=O)NC(C)C)cc1` the “inhibition (INH)” value (Rattus norvegicus [1]) was 41.68%.

For `CCOC(=O)C(C)O/N=C(C)/C=C/c1ccc(OC)cc1` (centres undefined), the “inhibition (INH)” value (Rattus norvegicus [1]) was 21.66%.

With `CC(/C=C/c1ccccc1)=N\OCC(N)=O` the “inhibition (INH)” value (Rattus norvegicus [1]) was 49.71%.

For `O=C([O-])Cc1ccccc1Nc1c(Cl)cccc1Cl.[Na+]` [DICLOFENAC SODIUM], the inhibition in vivo at 50 mg/kg (Rattus norvegicus [13]) was 72.1%, the inhibition in vivo at 50 mg/kg (Mus musculus [14]) was 71.1% and the inhibition in vivo at 30 mg/kg (Rattus norvegicus [2]) was 46%. The ED50 (Rattus norvegicus [4]) was 30.6 mg/kg, the “inhibition (INH)” value (Rattus norvegicus [15]) was 72.13% and the inhibition in vivo at 75 mg/kg (Rattus norvegicus [9]) was 80.2%. It also gave an Activity (Rattus norvegicus [10]) of 7.9 mm.

With `CC(/C=C/c1ccccc1)=N\OCC(=O)Nc1ccc(Cl)cc1` the “inhibition (INH)” value (Rattus norvegicus [1]) was 28.66%.

With `CC(/C=C/c1ccccc1)=N\OC(C)C(=O)O` (centres undefined) the “inhibition (INH)” value (Rattus norvegicus [1]) was 40.85%.

For `CCOC(=O)CO/N=C(C)/C=C/c1ccccc1`, the “inhibition (INH)” value (Rattus norvegicus [1]) was 29.76%.

In the case of `CC(/C=C/c1ccc(Cl)cc1)=N\OCC(N)=O`, the “inhibition (INH)” value (Rattus norvegicus [1]) is reported as 50.77%.

For `CC(/C=C/c1ccc(Cl)cc1)=N\OCC(=O)NN`, the “inhibition (INH)” value (Rattus norvegicus [1]) was 21.76%.

In the case of `CC(/C=C/c1ccc(Cl)cc1)=N\OCC(=O)Nc1ccc(Cl)cc1`, the “inhibition (INH)” value (Rattus norvegicus [1]) is reported as 40.89%.

For `CC(/C=C/c1ccccc1)=N\OC(C)C(=O)NC(C)C` (centres undefined), the “inhibition (INH)” value (Rattus norvegicus [1]) was 37.38%.

In the case of `COc1ccc(/C=C/C(C)=N/OCC(=O)Nc2ccccc2)cc1`, the “inhibition (INH)” value (Rattus norvegicus [1]) is reported as 42.91%.

In the case of `CCOC(=O)CO/N=C(C)/C=C/c1ccc(Cl)cc1`, the “inhibition (INH)” value (Rattus norvegicus [1]) is reported as 26.23%.

With `CC(/C=C/c1ccc(Cl)cc1)=N\OC(C)C(N)=O` (centres undefined) the “inhibition (INH)” value (Rattus norvegicus [1]) was 57.54%.

With `COc1ccc(/C=C/C(C)=N/OC(C)C(=O)NN)cc1` (centres undefined) the “inhibition (INH)” value (Rattus norvegicus [1]) was 38.76%.

For `COc1ccc(/C=C/C(C)=N/OC(C)C(N)=O)cc1` (centres undefined), the “inhibition (INH)” value (Rattus norvegicus [1]) was 58.53%.

For `COc1ccc(NC(=O)CO/N=C(C)/C=C/c2ccc(Cl)cc2)cc1`, the “inhibition (INH)” value (Rattus norvegicus [1]) was 48.16%.

With `CC(/C=C/c1ccccc1)=N\OCC(=O)NC(C)C` the “inhibition (INH)” value (Rattus norvegicus [1]) was 30.93%.

For `COc1ccc(/C=C/C(C)=N/OC(C)C(=O)NC(C)C)cc1` (centres undefined), the “inhibition (INH)” value (Rattus norvegicus [1]) was 27.53%.

For `COc1ccc(/C=C/C(C)=N/OCC(=O)Nc2ccc(OC)cc2)cc1`, the “inhibition (INH)” value (Rattus norvegicus [1]) was 37.25%.

For `CCOC(=O)C(C)O/N=C(C)/C=C/c1ccc(Cl)cc1` (centres undefined), the “inhibition (INH)” value (Rattus norvegicus [1]) was 44.52%.
